Columns and labels:
[1] = target: Voltage-dependent L-type calcium channel subunit alpha-1D (Rattus norvegicus, UniProt P27732); assay: Antagonist activity at rat Cav1.3 expressed in HEK293 cells assessed as inhibition of voltage pulse-induced calcium current by FLIPR calcium 4 assay; type: functional, cell-based
Method in brief: (§1)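 HEK293 lines stably expressing Cavβ3 and Cavα2δ-1 plus Cav1.2 α1C (rabbit) or Cav1.3 α1D (rat) were selected with zeocin/hygromycin. Calcium signals were read by FLIPR with Calcium 4 dye. IC50 came from 11-point dose-response curves. Signal percentage error (SD/mean) was 6.4% for Cav1.2 and 4.1% for Cav1.3 cells.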

[2] = target: Voltage-dependent L-type calcium channel subunit alpha-1C (Oryctolagus cuniculus, UniProt P15381); assay: Antagonist activity at rabbit Cav1.2 expressed in HEK293 cells assessed as inhibition of voltage pulse-induced calcium current by FLIPR calcium 4 assay; type: functional, cell-based; method in brief: as §1
Chain of Voltage-dependent L-type calcium channel subunit alpha-1C (P15381 whole entry): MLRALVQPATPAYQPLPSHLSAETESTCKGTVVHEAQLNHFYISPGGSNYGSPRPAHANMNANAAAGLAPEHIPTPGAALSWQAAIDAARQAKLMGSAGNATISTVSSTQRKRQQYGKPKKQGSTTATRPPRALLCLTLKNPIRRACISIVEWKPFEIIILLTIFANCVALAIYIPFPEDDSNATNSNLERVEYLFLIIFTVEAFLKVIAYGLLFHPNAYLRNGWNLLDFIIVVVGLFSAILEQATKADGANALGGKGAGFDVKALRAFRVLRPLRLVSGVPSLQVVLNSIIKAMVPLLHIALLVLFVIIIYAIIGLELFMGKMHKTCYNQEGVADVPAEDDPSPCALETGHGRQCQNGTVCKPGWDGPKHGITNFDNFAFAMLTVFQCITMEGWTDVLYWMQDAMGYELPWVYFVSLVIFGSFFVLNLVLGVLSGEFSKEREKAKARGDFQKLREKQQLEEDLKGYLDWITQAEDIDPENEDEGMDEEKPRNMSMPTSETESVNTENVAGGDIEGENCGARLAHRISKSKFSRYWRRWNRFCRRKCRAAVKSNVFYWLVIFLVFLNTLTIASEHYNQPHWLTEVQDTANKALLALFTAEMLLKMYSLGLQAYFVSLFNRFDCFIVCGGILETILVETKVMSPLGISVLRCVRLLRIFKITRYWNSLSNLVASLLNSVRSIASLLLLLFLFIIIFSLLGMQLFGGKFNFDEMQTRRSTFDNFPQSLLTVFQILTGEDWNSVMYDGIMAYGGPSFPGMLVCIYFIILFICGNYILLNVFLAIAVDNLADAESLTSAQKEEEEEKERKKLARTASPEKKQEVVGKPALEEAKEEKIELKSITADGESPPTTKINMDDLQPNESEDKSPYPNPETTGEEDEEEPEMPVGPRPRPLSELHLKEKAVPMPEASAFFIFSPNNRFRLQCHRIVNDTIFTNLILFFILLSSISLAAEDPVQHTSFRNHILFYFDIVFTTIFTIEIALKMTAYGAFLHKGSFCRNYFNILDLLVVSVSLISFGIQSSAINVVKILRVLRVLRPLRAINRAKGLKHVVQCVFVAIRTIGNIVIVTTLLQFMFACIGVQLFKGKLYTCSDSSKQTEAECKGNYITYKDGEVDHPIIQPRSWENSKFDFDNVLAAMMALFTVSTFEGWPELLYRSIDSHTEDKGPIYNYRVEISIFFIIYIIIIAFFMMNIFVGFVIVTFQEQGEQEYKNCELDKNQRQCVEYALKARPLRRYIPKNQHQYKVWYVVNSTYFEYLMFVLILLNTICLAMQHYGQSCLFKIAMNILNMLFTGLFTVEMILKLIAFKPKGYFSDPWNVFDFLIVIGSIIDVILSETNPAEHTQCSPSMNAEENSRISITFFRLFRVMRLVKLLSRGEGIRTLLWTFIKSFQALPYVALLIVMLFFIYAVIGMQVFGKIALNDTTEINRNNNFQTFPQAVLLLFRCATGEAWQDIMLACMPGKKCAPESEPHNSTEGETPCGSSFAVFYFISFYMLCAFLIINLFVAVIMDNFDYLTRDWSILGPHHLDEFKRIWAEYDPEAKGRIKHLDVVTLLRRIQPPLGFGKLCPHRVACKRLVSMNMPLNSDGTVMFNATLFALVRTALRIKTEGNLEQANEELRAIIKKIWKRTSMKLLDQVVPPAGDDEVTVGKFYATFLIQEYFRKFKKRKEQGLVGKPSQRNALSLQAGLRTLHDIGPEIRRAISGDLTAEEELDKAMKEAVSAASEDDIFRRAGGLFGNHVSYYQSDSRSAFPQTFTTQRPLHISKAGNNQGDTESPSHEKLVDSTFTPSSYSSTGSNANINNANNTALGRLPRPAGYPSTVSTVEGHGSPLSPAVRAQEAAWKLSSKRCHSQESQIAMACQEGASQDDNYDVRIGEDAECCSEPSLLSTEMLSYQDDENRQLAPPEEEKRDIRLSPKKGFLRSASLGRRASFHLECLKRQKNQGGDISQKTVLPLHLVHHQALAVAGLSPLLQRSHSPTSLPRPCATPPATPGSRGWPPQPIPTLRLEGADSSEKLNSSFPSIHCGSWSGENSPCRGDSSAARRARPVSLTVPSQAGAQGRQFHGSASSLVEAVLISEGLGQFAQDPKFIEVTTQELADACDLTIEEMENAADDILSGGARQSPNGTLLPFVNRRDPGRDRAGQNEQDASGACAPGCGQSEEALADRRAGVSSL

Chain of Voltage-dependent L-type calcium channel subunit alpha-1D (P27732 whole entry): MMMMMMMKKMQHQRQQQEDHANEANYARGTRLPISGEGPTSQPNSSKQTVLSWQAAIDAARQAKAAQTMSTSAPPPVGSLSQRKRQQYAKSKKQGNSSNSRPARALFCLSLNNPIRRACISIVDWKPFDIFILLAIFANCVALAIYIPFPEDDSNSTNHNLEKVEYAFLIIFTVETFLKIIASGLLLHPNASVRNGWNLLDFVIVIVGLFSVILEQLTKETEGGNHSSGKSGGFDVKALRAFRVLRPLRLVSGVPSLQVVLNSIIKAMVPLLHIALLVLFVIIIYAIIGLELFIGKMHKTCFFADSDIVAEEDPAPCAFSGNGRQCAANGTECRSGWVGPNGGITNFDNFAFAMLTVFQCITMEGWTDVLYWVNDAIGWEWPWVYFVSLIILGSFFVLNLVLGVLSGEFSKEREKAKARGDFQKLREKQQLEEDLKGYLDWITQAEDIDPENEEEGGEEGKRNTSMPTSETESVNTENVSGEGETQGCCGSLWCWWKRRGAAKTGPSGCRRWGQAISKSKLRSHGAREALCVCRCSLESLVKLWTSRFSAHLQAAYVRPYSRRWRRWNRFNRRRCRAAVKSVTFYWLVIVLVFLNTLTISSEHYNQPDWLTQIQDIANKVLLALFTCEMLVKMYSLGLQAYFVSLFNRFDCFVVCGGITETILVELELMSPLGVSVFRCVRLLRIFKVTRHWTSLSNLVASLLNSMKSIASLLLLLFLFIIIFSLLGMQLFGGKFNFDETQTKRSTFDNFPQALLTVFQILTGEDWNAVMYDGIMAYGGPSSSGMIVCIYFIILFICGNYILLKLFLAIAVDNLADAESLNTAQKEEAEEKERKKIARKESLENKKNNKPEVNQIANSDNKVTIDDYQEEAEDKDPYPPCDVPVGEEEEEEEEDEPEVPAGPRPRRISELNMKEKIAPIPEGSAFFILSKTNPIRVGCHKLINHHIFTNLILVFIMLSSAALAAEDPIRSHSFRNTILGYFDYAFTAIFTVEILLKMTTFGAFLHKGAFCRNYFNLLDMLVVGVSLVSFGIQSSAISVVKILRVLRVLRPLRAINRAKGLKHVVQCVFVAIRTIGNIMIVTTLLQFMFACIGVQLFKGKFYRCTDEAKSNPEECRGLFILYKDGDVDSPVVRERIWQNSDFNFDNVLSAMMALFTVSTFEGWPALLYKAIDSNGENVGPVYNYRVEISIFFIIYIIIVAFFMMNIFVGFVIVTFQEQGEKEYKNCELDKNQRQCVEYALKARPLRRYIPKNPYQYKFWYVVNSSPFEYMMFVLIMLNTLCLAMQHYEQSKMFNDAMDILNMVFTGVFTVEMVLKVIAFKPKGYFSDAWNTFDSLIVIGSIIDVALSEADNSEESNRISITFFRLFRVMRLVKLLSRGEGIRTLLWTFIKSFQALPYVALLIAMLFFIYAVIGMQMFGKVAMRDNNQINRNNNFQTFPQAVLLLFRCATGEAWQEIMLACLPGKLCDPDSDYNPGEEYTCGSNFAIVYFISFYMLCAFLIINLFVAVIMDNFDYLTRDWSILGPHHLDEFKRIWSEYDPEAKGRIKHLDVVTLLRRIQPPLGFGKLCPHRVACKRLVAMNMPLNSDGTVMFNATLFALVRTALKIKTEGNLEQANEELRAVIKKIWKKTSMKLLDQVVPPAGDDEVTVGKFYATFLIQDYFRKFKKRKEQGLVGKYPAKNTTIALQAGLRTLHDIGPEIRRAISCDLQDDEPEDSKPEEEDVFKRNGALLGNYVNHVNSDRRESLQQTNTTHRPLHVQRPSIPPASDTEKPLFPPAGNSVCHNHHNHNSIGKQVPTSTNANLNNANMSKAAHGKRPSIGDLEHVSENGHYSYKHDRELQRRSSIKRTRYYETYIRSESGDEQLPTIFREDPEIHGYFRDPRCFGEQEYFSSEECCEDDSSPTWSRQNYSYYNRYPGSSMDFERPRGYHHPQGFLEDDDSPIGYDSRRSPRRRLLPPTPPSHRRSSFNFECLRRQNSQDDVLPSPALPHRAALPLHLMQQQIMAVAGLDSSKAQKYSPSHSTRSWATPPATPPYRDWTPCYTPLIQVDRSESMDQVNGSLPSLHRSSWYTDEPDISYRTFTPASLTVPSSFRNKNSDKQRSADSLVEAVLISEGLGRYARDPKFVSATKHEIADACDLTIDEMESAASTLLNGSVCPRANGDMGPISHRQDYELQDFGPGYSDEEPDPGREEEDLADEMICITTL

Row | Structure (SMILES) | IC50 [1] [µM] | IC50 [2] [µM]
1 | COC(=O)C1=C(C)NC(C)=C(C(=O)OCCC(C)c2ccccc2)C1c1cccc([N+](=O)[O-])c1 (stereo unspecified) | 0.011 | 0.006
2 | COC(=O)C1=C(C)NC(C)=C(C(=O)O)C1c1cccc([N+](=O)[O-])c1 (stereo unspecified) | 0.93 | 0.9
3 | C=CCOC(=O)C1=C(C)NC(C)=C(C(=O)OC)C1c1ccccc1[N+](=O)[O-] (stereo unspecified) | 0.01 | 0.008
4 | COC(=O)C1=C(C)NC(C)=C(C(=O)OCCCOc2ccccc2)C1c1cccc([N+](=O)[O-])c1 (stereo unspecified) | 0.011 | 0.009
5 | COC(=O)C1=C(C)NC(C)=C(C(=O)OCCCCc2ccccc2)C1c1cccc([N+](=O)[O-])c1 (stereo unspecified) | 0.038 | 0.01
6 | C=C(C)C(=O)OCCOC(=O)C1=C(C)NC(C)=C(C(=O)OCC)C1c1cccc([N+](=O)[O-])c1 (stereo unspecified) | 0.01 | 0.01
7 | CCOC(=O)C1=C(C)NC(CCl)=C(C(=O)OCC)C1c1cccc([N+](=O)[O-])c1 (stereo unspecified) | 0.053 | 0.01
8 | CCOC(=O)C1=C(C)NC(/C=C/c2ccc([N+](=O)[O-])cc2)=C(C(=O)OCC)C1c1cccc([N+](=O)[O-])c1 (stereo unspecified) | 2.06 | 1.94
9 | CCOC(=O)C1=C(C)NC(C)=C(C(=O)OCC)C1c1ccccc1SC | 0.015 | 0.008
10 | COC(=O)C1=C(C)NC(C)=C(C(=O)OCCC(c2ccccc2)c2ccccc2)C1c1cccc([N+](=O)[O-])c1 (stereo unspecified) | 0.27 | 0.1
11 | COC(=O)C1=C(C)NC(C)=C(C(=O)OCCNC(=O)C(F)(F)F)C1c1cccc([N+](=O)[O-])c1 (stereo unspecified) | 0.55 | 0.41
12 | COC(=O)C1=C(C)NC(C)=C(C(=O)OCc2ccc3c(c2)OCO3)C1c1cccc([N+](=O)[O-])c1 (stereo unspecified) | 0.022 | 0.013
13 | CCOC(=O)C1=C(C)NC2=C(C(=O)OC2)C1c1cccc([N+](=O)[O-])c1 (stereo unspecified) | > 4 | > 4
14 | COC(=O)C1=C(C)NC(C)=C(C(=O)OCCC#N)[C@@H]1c1cccc([N+](=O)[O-])c1 | 0.399 | 0.262
15 | CCCCC1=C(C(=O)OCC)C(c2cccc([N+](=O)[O-])c2)C(C(=O)OCC)=C(C)N1 (stereo unspecified) | 0.02 | 0.02
16 | CCOC(=O)C1=C(C)NC(CN2CCN(c3ccccc3)CC2)=C(C(=O)OCC)C1c1cccc([N+](=O)[O-])c1 (stereo unspecified) | 0.61 | 0.63
17 | CCOC(=O)C1=C(C)NC(C)=C(C(=O)OCC)C1(C)c1ccccc1 | 2.14 | 0.63
18 | COC(=O)C1=C(C)NC(C)=C(C(=O)OC)C1c1ccccc1SC | 0.035 | 0.008
19 | COC(=O)C1=C(C)NC(C)=C(C(=O)OCC23CC4CC(C)(CC(C)(C4)C2)C3)C1c1cccc([N+](=O)[O-])c1 (stereo unspecified) | 5.07 | 0.685
20 | CCOC(=O)C1=C(C)NC(/C=C/C#N)=C(C(=O)OCC)C1c1cccc([N+](=O)[O-])c1 (stereo unspecified) | 0.045 | 0.022
21 | COC(=O)C1=C(C)NC(C)=C(C(=O)OCc2ccc(F)c(F)c2)C1c1cccc([N+](=O)[O-])c1 (stereo unspecified) | 0.02 | 0.007
22 | CCOC(=O)C1=C(C)NC(COC)=C(C(=O)OC)C1c1ccccc1[N+](=O)[O-] (stereo unspecified) | 0.79 | 1.76
23 | CCOC(=O)C1=C(C)NC(COC)=C(C(=O)OC)C1c1cccc([N+](=O)[O-])c1 (stereo unspecified) | 0.096 | 0.014

Row | Structure (SMILES) | IC50 [1] [µM] | IC50 [2] [µM]
24 | CCOC(=O)C1=C(C)NC(C)=C(C(=O)OC=O)C1c1cccc([N+](=O)[O-])c1 (stereo unspecified) | 13.9 | 33.3
25 | COC(=O)C1=C(C)NC(C)=C(C(=O)OCCC#N)[C@H]1c1cccc([N+](=O)[O-])c1 | 0.589 | 0.143
26 | CCOC(=O)C1=C(C)NC(C)=C(C(=O)OCC)C1c1cccc(F)c1F | 0.01 | 0.015
27 | COC(=O)C1=C(C)NC(C)=C(C(=O)OC/C=C/c2ccccc2)C1c1cccc([N+](=O)[O-])c1 (stereo unspecified) [PRANIDIPINE] | 0.037 | 0.037
28 | CCOC(=O)C1=C(C)OC(C)=C(C(=O)OCC)C1c1cccc([N+](=O)[O-])c1 | 1.92 | > 4
29 | COC(=O)C1=C(C)NC(C)=C(C(=O)OCc2ccc(OC)cc2)C1c1cccc([N+](=O)[O-])c1 (stereo unspecified) | 0.079 | 0.051
30 | COC(=O)C1=C(C)NC(C)=C(C(=O)OCc2cccs2)C1c1cccc([N+](=O)[O-])c1 (stereo unspecified) | 0.023 | 0.031
31 | CCOC(=O)C1=C(C)NC(C=CC(=O)OC)=C(C(=O)OCC)C1c1cccc([N+](=O)[O-])c1 (mixture of isomers) | 0.213 | 0.313
32 | COC(=O)C1=C(C)NC(C)=C(C(=O)OCc2c(Cl)cc(Cl)cc2Cl)C1c1cccc([N+](=O)[O-])c1 (stereo unspecified) | 0.034 | 0.01
33 | COC(=O)C1=C(C)NC(C)=C(C(=O)OCCc2ccc(Cl)cc2)C1c1cccc([N+](=O)[O-])c1 (stereo unspecified) | 0.039 | 0.008
34 | COC(=O)C1=C(C)NC(C)=C(C(=O)OC2C=CCCC2)C1c1cccc([N+](=O)[O-])c1 (stereo unspecified) | 0.01 | 0.01
35 | CCOC(=O)C1=C(C)NC(C)=C(C(=O)OCCOC)C1c1cccc([N+](=O)[O-])c1 (stereo unspecified) | 0.082 | 0.016
36 | CCOC(=O)C1=C(C)NC(C)=C(C(=O)OCc2ccc([N+](=O)[O-])cc2)C1c1cccc([N+](=O)[O-])c1 (stereo unspecified) | 0.14 | 0.13
37 | COC(=O)C1=C(C)NC(C)=C(C(=O)OC2Cc3ccccc3C2)C1c1cccc([N+](=O)[O-])c1 (stereo unspecified) | 0.043 | 0.072
38 | COC(=O)C1=C(C)NC(C)=C(C(=O)OCc2ccc(OC)c(OC)c2)C1c1cccc([N+](=O)[O-])c1 (stereo unspecified) | 0.117 | 0.112
39 | COC(=O)C1=C(C)NC(C)=C(C(=O)OCCC#N)C1c1cccc([N+](=O)[O-])c1 (stereo unspecified) | 0.078 | 0.026
40 | COC(=O)C1=C(C)NC(C)=C(C(=O)OCCCl)C1c1cccc([N+](=O)[O-])c1 (stereo unspecified) | 0.022 | 0.026
41 | COC(=O)C1=C(C)NC(C)=C(C(=O)OCC(C)[N+](=O)[O-])C1c1cccc([N+](=O)[O-])c1 (stereo unspecified) | 0.111 | 0.108
42 | C#CCCOC(=O)C1=C(C)NC(C)=C(C(=O)OC)C1c1cccc([N+](=O)[O-])c1 (stereo unspecified) | 0.035 | 0.031
43 | COCC1=C(C(=O)OC)C(c2cccc([N+](=O)[O-])c2)C(C(=O)OC)=C(C)N1 (stereo unspecified) | 0.35 | 0.115
44 | CCCCCOC(=O)C1=C(C)NC(C)=C(C(=O)OCC)C1c1cccc([N+](=O)[O-])c1 (stereo unspecified) | 0.13 | 0.049
45 | COC(=O)C1=C(C)NC(C)=C(C(=O)OCc2ccccc2)C1c1cccc([N+](=O)[O-])c1 (stereo unspecified) | 0.015 | 0.025
46 | COC(=O)C1=C(C)NC(C)=C(C(=O)OCCCCc2ccc(OC)cc2)C1c1cccc([N+](=O)[O-])c1 (stereo unspecified) | 0.038 | 0.017

Row | Structure (SMILES) | IC50 [1] [µM] | IC50 [2] [µM]
47 | CCOC(=O)C1=C(C)NC(C)=C(C(=O)OCCC#N)[C@H]1c1cccc([N+](=O)[O-])c1 | 0.211 | 0.051
48 | CCOC(=O)C1=C(C)NC(C(OCC)OCC)=C(C(=O)OCC)C1c1cccc([N+](=O)[O-])c1 (stereo unspecified) | 0.615 | 0.46
49 | C=C(C)CCOC(=O)C1=C(C)NC(C)=C(C(=O)OC)C1c1cccc([N+](=O)[O-])c1 (stereo unspecified) | 0.047 | 0.023
50 | CCOC(=O)C1=C(C)NC(C)=C(C(C)=O)C1c1ccc2ccccc2c1 (stereo unspecified) | 2.32 | 2.22
51 | COC(=O)C1=C(C)NC(C)=C(C(=O)OCc2cccc(F)c2)C1c1cccc([N+](=O)[O-])c1 (stereo unspecified) | 0.028 | 0.022
52 | CCOC(=O)C1=C(C)NC(C)=C(C(=O)OCCC#N)[C@@H]1c1cccc([N+](=O)[O-])c1 | 0.137 | 0.05
53 | COC(=O)C1=C(C)N=C(C)/C(=C(/O)OC)C1(C)c1ccccc1 (stereo unspecified) | 2.31 | 1.47
54 | CCOC(=O)C1=C(C)NC(C)=C(C(=O)OCC)C1c1ccc(F)cc1F | 0.058 | 0.02
55 | C=CCOC(=O)C1=C(C)NC(C)=C(C(=O)OCC)C1c1ccc2ccccc2c1 (stereo unspecified) | 2.16 | 1.31
56 | COC(=O)C1=C(C)NC(C)=C(C(=O)OCc2ccco2)C1c1cccc([N+](=O)[O-])c1 (stereo unspecified) | 0.015 | 0.02
57 | COC(=O)C1=C(C)NC(C)=C(C(=O)OCc2cc([N+](=O)[O-])cc([N+](=O)[O-])c2)C1c1cccc([N+](=O)[O-])c1 (stereo unspecified) | 0.04 | 0.055
58 | CC1=C(C#N)C(c2cccc(F)c2F)C(C#N)=C(C)N1 | 1.15 | 1.61
59 | C=CCOC(=O)C1=C(C)NC(C)=C(C(=O)OCC)C1c1cccc([N+](=O)[O-])c1 (stereo unspecified) | 0.015 | 0.025
60 | COC(=O)C1=C(C)NC(C)=C(C(=O)OCC2CC2)C1c1cccc([N+](=O)[O-])c1 (stereo unspecified) | 0.021 | 0.028
61 | COC(=O)C1=C(C)NC(C)=C(C(=O)OCC(F)(F)F)C1c1cccc([N+](=O)[O-])c1 (stereo unspecified) | 0.021 | 0.016
62 | CCOC(=O)C1=C(C)NC(COC(C)=O)=C(C(=O)OCC)C1c1cccc([N+](=O)[O-])c1 (stereo unspecified) | 0.037 | 0.01
63 | CCOC(=O)C1=C(C)NC(CO)=C(C(=O)OCC)C1c1cccc([N+](=O)[O-])c1 (stereo unspecified) | 0.045 | 0.049
64 | CCOC(=O)C1=C(C)NC(COC(=O)c2ccccc2)=C(C(=O)OCC)C1c1cccc([N+](=O)[O-])c1 (stereo unspecified) | 0.17 | 0.21
65 | COC(=O)C1=C(C)NC(C)=C(C(=O)OCc2ccc(-c3ccccc3)cc2)C1c1cccc([N+](=O)[O-])c1 (stereo unspecified) | 0.074 | 0.069
66 | CCCC1=C(C(=O)OCC)C(c2cccc([N+](=O)[O-])c2)C(C(=O)OCC)=C(C)N1 (stereo unspecified) | 0.105 | 0.018
67 | COC(=O)C1=C(C)NC(C)=C(C(=O)OCCOc2ccccc2Cl)C1c1cccc([N+](=O)[O-])c1 (stereo unspecified) | 0.046 | 0.019
68 | C=CCOC(=O)C1=C(C)NC(C)=C(C(=O)OC)C1c1cccc([N+](=O)[O-])c1 (stereo unspecified) | 0.015 | 0.015
